One assay deals with Glutamyl endopeptidase (Staphylococcus aureus, UniProt P0C1U8). As to the kind of experiment: Inhibition of Staphylococcus aureus endoproteinase GluC using Ac-Phe-Leu-Glu-ACC as substrate after 30 mins. An outline of the steps: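 V8 protease (75 nM, commercial) in 0.1 M Tris–HCl, 0.05% Tween 20, pH 7.8, 37 °C. Fluorogenic substrate Ac-Phe-Leu-Glu-ACC (Ex 355/Em 460 nm). Enzyme added to substrate plus inhibitor, with [E]0 below [I]0. Observed inhibition rate constants taken from progress curves, giving k2/Ki and Ki.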
Chain of Glutamyl endopeptidase (P0C1U8 whole entry): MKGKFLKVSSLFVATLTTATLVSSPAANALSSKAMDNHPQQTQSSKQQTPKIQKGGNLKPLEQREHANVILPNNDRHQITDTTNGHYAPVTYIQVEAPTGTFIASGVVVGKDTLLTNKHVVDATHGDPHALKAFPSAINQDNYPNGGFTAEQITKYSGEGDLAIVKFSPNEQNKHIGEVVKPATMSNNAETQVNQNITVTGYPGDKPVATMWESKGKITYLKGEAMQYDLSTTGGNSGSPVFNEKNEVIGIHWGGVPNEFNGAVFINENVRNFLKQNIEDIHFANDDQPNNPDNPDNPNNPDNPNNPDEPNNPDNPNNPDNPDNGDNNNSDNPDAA

Assay [1] has as its target T1, Serine protease SplB (Staphylococcus aureus) (UniProt Q53781).
T1 sequence (whole entry): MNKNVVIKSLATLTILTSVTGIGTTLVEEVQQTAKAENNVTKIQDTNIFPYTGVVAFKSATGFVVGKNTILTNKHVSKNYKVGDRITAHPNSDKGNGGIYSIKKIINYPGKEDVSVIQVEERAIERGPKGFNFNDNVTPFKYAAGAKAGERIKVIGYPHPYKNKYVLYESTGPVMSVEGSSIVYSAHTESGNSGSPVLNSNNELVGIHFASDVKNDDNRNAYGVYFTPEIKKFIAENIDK
As to the kind of experiment: Inhibition of Staphylococcus aureus SplB protease using Ac-Trp-Glu-Leu-Gln-ACC as substrate at 200 uM after 30 mins. In a few lines:
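SplB protease (100 nM, recombinant, expressed and purified in-house) in 0.1 M Tris–HCl, 0.01% Triton X-100, pH 7.6, 37 °C. Fluorogenic substrate Ac-Trp-Glu-Leu-Gln-ACC (Ex 355/Em 460 nm). Enzyme added last to substrate plus inhibitor. Percentage inhibition read after 30 min of kinetic measurement with inhibitor at 200 µM.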

The subject of a further assay is Staphylococcus aureus. Put plainly: Antibacterial activity against Staphylococcus aureus ATCC […] after 4 to 24 hrs. In kind it is functional, organism-based.
In assay [2] the target is Glutamyl endopeptidase (Staphylococcus aureus) (UniProt P0C1U8). Put plainly: Inhibition of Staphylococcus aureus endoproteinase GluC-mediated human IgG degradation at 100 uM preincubated 1 hr prior to human IgG degradation addition measured after 24 hrs. An outline of the steps:
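V8 protease (final 1 µM) pre-incubated 1 h at 37 °C with inhibitor (final 100 µM). Human IgG (final 160 µg/ml) then added and incubated 24 h at 37 °C. DMSO-only control. Fragments separated by gel and visualised by silver staining.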

Assay [3] shares this target. As to the kind of experiment: Inhibition of Staphylococcus aureus endoproteinase GluC using Ac-Phe-Leu-Glu-ACC as substrate at 200 uM after 30 mins. In a few lines:
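V8 protease (75 nM) in 0.1 M Tris–HCl, 0.05% Tween 20, pH 7.8, 37 °C, with fluorogenic Ac-Phe-Leu-Glu-ACC (Ex 355/Em 460 nm). Enzyme added last to substrate plus inhibitor. Percentage inhibition recorded after 30 min of kinetic measurement at 200 µM inhibitor.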

The text below walks through data of ChEMBL document CHEMBL2390936, “Phosphonic analogues of glutamic acid as irreversible inhibitors of Staphylococcus aureus endoproteinase GluC: an efficient synthesis and inhibition of the human IgG degradation” (Bioorg Med Chem Lett, 2013).

A word on the Ki: it is a measure of affinity in units of concentration, obtained from inhibition or displacement. Lower therefore signals tighter binding. Usually inhibition stands for the change of the read-out against control, counted positive when it falls. The MIC is the smallest concentration in the dilution series that meets the test's criterion for growth inhibition. A higher MIC goes with weaker potency.

Activity calls are given as the source filed them.

Chain of Glutamyl endopeptidase (Staphylococcus aureus) (P0C1U8 whole entry, the tested form may be a part): as the sequence (P0C1U8 whole entry) above

In the case of `CC(C)C[C@H](NC(=O)OC(C)(C)C)C(=O)NC(CCC(=O)O)P(=O)(Oc1ccccc1)Oc1ccccc1` (mixture of isomers), affinity on Glutamyl endopeptidase was put at a Ki of 7.8 µM. This compound also had an inhibition in assay [1] of 0%.

The compound `CC(C)[C@H](NC(=O)OC(C)(C)C)C(=O)NC(CCC(=O)O)P(=O)(Oc1ccccc1)Oc1ccccc1` (mixture of isomers) came in with a Ki on Glutamyl endopeptidase of 23.3 µM. The compound further came in with an inhibition in assay [1] of 0%.

Consider `CC(C)C[C@H](NC(=O)[C@H](Cc1ccccc1)NC(=O)OC(C)(C)C)C(=O)NC(CCC(=O)O)P(=O)(Oc1ccccc1)Oc1ccccc1` (mixture of isomers), for which the Ki at Glutamyl endopeptidase is 6.2 µM. This compound yielded an inhibition in assay [1] of 0%. Also, the inhibition entry with Staphylococcus aureus is “inactive”. Also, the inhibition entry in assay [2] is “Active”.

With `CC(C)C[C@H](NC(=O)[C@H](CCC(=O)O)NC(=O)OC(C)(C)C)C(=O)NC(CCC(=O)O)P(=O)(Oc1ccccc1)Oc1ccccc1` (mixture of isomers), the affinity at Glutamyl endopeptidase corresponds to a Ki of 9.5 µM. For the same compound, the inhibition in assay [1] worked out at 0%.

`C[C@H](NC(=O)[C@H](Cc1ccccc1)NC(=O)OC(C)(C)C)C(=O)NC(CCC(=O)O)P(=O)(Oc1ccccc1)Oc1ccccc1` (mixture of isomers): the affinity at Glutamyl endopeptidase corresponds to a Ki of 9.4 µM. Moreover, the inhibition in assay [1] came to 0%.

On Glutamyl endopeptidase, `C[C@H](NC(=O)[C@H](CCC(=O)O)NC(=O)OC(C)(C)C)C(=O)NC(CCC(=O)O)P(=O)(Oc1ccccc1)Oc1ccccc1` (mixture of isomers) showed a Ki of 12.9 µM. Besides, in assay [1], the inhibition was found to be 0%.

In turn, `CC(C)[C@H](NC(=O)[C@H](Cc1ccccc1)NC(=O)OC(C)(C)C)C(=O)NC(CCC(=O)O)P(=O)(Oc1ccccc1)Oc1ccccc1` (mixture of isomers) showed a Ki at Glutamyl endopeptidase of 8.15 µM. This compound yielded an inhibition in assay [1] of 0%.

`CC(C)[C@H](NC(=O)[C@H](CCC(=O)O)NC(=O)OC(C)(C)C)C(=O)NC(CCC(=O)O)P(=O)(Oc1ccccc1)Oc1ccccc1` (mixture of isomers): affinity on Glutamyl endopeptidase was put at a Ki of 9.95 µM. This compound showed an inhibition in assay [1] of 0%.

Take `CC(C)C[C@H](NC(=O)[C@H](CC(=O)O)NC(=O)OC(C)(C)C)C(=O)NC(CCC(=O)O)P(=O)(Oc1ccccc1)Oc1ccccc1` (mixture of isomers): the inhibition was 0% in assay [1] and 41% in assay [3].

In the case of `CC(C)C[C@H](NC(=O)[C@H](CCC(=O)O)NC(=O)OC(C)(C)C)C(=O)NC(CCC(N)=O)P(=O)(Oc1ccccc1)Oc1ccccc1` (mixture of isomers), the inhibition in assay [3] is 0%.

In the case of `CC(C)[C@H](NC(=O)[C@H](CC(=O)O)NC(=O)OC(C)(C)C)C(=O)NC(CCC(=O)O)P(=O)(Oc1ccccc1)Oc1ccccc1` (mixture of isomers), the inhibition amounted to 0% in assay [1] and 50% in assay [3].

As to `C[C@H](NC(=O)OC(C)(C)C)C(=O)NC(CCC(=O)O)P(=O)(Oc1ccccc1)Oc1ccccc1` (mixture of isomers), the inhibition in assay [1] turned out to be 0%; in assay [3] it was 39%.

For the compound `C[C@H](NC(=O)[C@H](CC(=O)O)NC(=O)OC(C)(C)C)C(=O)NC(CCC(=O)O)P(=O)(Oc1ccccc1)Oc1ccccc1` (mixture of isomers), the figures for the inhibition in assay [1] and in assay [3] were 0% and 26%, respectively.

Compound `O=C(O)CCC(NC(=O)OCc1ccccc1)P(=O)(Oc1ccccc1)Oc1ccccc1` (racemic) came in with a Ki at Glutamyl endopeptidase of 8.1 µM. Moreover, the inhibition in assay [1] turned out to be 0%.

With `CC(=O)NC(CCC(=O)O)P(=O)(Oc1ccccc1)Oc1ccccc1` (racemic), the Ki at Glutamyl endopeptidase stood at 11.1 µM. In addition, the inhibition in assay [1] is 0%.

GENTAMICIN: in the assay with Staphylococcus aureus, it took 2 µg/mL to inhibit growth (MIC).
